Only some compounds are listed: those with a hit (about 4.6% of all), similar ones and a draw of the others.
TAAR1 agonist: human TAAR1 agonism. Q96RJ0. CHO RD-HGA16 TAAR1, Fluo-8 calcium fluorescence; vehicle wells 0%, saturating PEA agonist 100%. activation, % at 3 µM. actives 0.99% (n = 360,000). AID 624467;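 active means activation above the mean activation of all test compounds in the run plus 3 SD, cut at about 38% in these data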
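System: CHO RD-HGA16 cells carrying human TAAR1 plus Gα16; Incubation: 17-24 h seeding, 75 min 37 °C dye, 30 min RT; Measured by: Fluo-8 fluorescence, 5 s baseline then 140 s kinetic read; Control set: DMSO and PEA EC100; Replication: single well for each compound.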
GPR7 antagonist: antagonists of human GPR7 (neuropeptides B/W receptor 1); P48145; GPR7-expressing cells, fluorescence antagonist assay; inhibition, % at 4.4 µM; actives 1.1% (n = 290,000); AID 1861; in the data active means inhibition above about 16%, passing the limit was not always enough;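 further: cells stimulated with the agonist NPW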
TAAR1 antagonist: human TAAR1 antagonism | AID 624466 | Q96RJ0 | CHO RD-HGA16 TAAR1, Fluo-8 calcium fluorescence, antagonist | actives 1.5% (n = 360,000) | inhibition, % at 3 µM;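 active means inhibition above a per-plate cutoff, the mean inhibition of test compounds on that plate plus 3 SD, cut at about 49% in these data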
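Test system – hTAAR1-expressing CHO RD-HGA16 cells, Gα16-coupled · Reagent – β-PEA at EC80 concentration, post-compound challenge · Compound dosing – 3 µM, single point · Timing – 140 s kinetic read after compound, 140 s after agonist · Detection – Fluo-8 intracellular calcium dye fluorescence, real-time kinetic reads · Control set – DMSO and EC80 PEA controls · Repeats – n of 1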
OX1R antag-1: blocks the human orexin 1 receptor | O43613 | CHO/OX1R cells, Fluo-8 calcium fluorescence, orexin A | inhibition, % at 5 µM | actives 0.43% (n = 330,000);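 active means inhibition above its plate's threshold, mean inhibition of all tested compounds on the plate plus 3 SD, cut at about 37% in these data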
Target sequence (O43613 whole entry, looked up): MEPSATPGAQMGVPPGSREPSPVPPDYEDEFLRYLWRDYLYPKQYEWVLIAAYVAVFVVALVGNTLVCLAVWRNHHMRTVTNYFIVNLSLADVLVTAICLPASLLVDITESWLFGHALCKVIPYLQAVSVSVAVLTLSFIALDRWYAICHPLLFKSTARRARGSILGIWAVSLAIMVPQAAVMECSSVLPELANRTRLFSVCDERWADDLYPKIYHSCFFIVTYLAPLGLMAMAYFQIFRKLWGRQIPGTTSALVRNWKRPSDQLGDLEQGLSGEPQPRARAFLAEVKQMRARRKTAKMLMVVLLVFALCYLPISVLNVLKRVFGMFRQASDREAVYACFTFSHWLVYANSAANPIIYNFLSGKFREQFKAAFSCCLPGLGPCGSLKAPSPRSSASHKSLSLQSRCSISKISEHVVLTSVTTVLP
CHO parental Ca: signal in parental CHO cells, OX1R antagonist counter-screen; actives 0.63% (n = 330,000); inhibition, % at 5.6 µM; parental CHO-K1, ATP-induced calcium, Fluo-8 fluorescence;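 active means inhibition above that plate's mean sample inhibition plus 3 SD, cut at about 26% in these data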
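Assay system: untransfected parental CHO cell line. Also added: ATP agonist challenge. Dosing: one dose, 5.6 µM nominal. Measured by: Fluo-8 fluorescence. Read-out: % inhibition. Benchmarks: ATP wells versus no-ATP DMSO wells. Repeats: no replicates.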
OX1R antag-2: blocks the human orexin 1 receptor | OX1R-expressing cells, FRET antagonist read-out | inhibition, % at 6.6 µM | actives 1.8% (n = 330,000) | AID 485270; in the data active means inhibition mostly above about 38%, no sharp cut-off; inactive means mostly below about 40%
A number is an active result; . = inactive; / = no result given.

SMILES	TAAR1 agonist	GPR7 antagonist	TAAR1 antagonist	OX1R antag-1	CHO parental Ca	OX1R antag-2
COC(=O)[C@]12C[C@H](CC(=O)N3CCN(C(=O)c4ccco4)CC3)C(=O)N(Cc3ccccc3)C1=C[C@H](C(C)(C)C)O[C@@H]2C	.	/	.	/	/	/
COc1ccc(OC)c(NC(=O)C(=O)NNC(=O)C23CC4CC(CC(C4)C2)C3)c1	54	.	.	.	.	.
COc1ccccc1-c1noc(CCC(=O)N2CCN(c3cc(C)ccc3C)CC2)n1	.	/	56	.	.	.
O=C(N/N=C/c1ccc([N+](=O)[O-])cc1)c1cccc(N2CCCC2=O)c1	.	.	.	.	.	76
Cc1ccc(-c2noc(CCC(=O)NCCCN3CCN(c4cccc(Cl)c4)CC3)n2)cc1	.	19	.	52	.	.
Cc1ccc(N=Nc2c(=O)[nH]n3c(=O)cc(C)[nH]c23)cc1	.	.	.	.	.	55
CCOC(=O)c1sc(NC(=O)c2ccc(Br)o2)cc1C	.	.	.	.	.	45.3
C=CC[C@]1(c2ccccc2)C(=O)N2C[C@H]3CON(C)[C@H]3C[C@H]2c2ccccc21	.	/	.	/	/	/
Cc1cccc(NC(=O)CNC(=O)[C@H](CCc2ccccc2)NC(=O)[C@H]2O[C@@H](n3cnc4c(N)ncnc43)[C@H](O)[C@@H]2O)c1C	.	/	.	/	/	/
O=C1OC(c2ccc3c(c2)OCO3)N(C(=O)c2ccc(Cl)c(Cl)c2)c2ccccc21 (configuration not stated)	.	.	.	.	.	76.2
CCOC(=O)[C@@H]1[C@H]2COc3cc(OC)ccc3[C@H]2N2C(=O)N(c3ccc(C(F)(F)F)cc3)C(=O)[C@]12C	.	/	.	.	49.6	.
CCC(=O)NC(c1cc(Cl)c2ccccc2c1O)C1CC1 (configuration not stated)	.	/	.	.	.	63
O=C1c2ccccc2C(=O)N1CCCCCc1nc(-c2ccccc2)no1	.	.	.	.	.	74
c1csc(-c2nc3c4ccccc4c4ccccc4c3[nH]2)c1	.	.	.	.	.	63.2
COc1nc(Cl)cn(-c2ccc(C)cc2)c1=O	.	.	.	.	.	.
CCCCCC(=O)NNC(=S)NC(=O)c1ccc([N+](=O)[O-])cc1	.	.	.	.	.	70
O=C(CCCN1C(=O)c2ccccc2C1=O)NCCN1C(=O)S/C(=C\c2cccs2)C1=O	.	.	.	.	.	66
CCCCCNC(=O)c1ccc2c(=O)[nH]c3c(C(=O)NCC4CCCO4)sc(=S)n3c2c1 (configuration not stated)	.	.	.	.	.	79
O=[N+]([O-])c1cccc(NC(=S)NCCc2ccccc2)c1	.	.	.	.	.	53
COc1ccc(-c2noc(CSc3nnc(Cc4ccccc4)n3-c3cccc(C)c3)n2)cc1OC	.	.	.	.	.	39.1
O=C(c1nc2nc(-c3ccc(Cl)cc3)cc(C(F)(F)F)n2n1)N1CCOCC1	.	.	.	.	.	46.2
COc1cccc(CN2CCN(C(=O)c3cc(-c4ccccn4)nc4ccc(Cl)cc34)CC2)c1	.	.	.	.	.	.
O=C(N1CCOCC1)C1(c2ccc(Cl)cc2)CCCC1	.	.	.	.	.	.
O=C(COc1ncnc2cc([N+](=O)[O-])ccc12)NC1CCCCC1	.	.	.	.	.	56
c1ccc(CNc2ncnc3scc(-c4cccs4)c23)nc1	.	.	.	.	44	.
SMILES	TAAR1 agonist	GPR7 antagonist	TAAR1 antagonist	OX1R antag-1	CHO parental Ca	OX1R antag-2
O=C(/C=C\c1ccco1)Nc1nc(-c2ccccc2)cs1	.	.	.	.	.	.
O=C(N/N=C/c1ccco1)c1cc([N+](=O)[O-])cc([N+](=O)[O-])c1	.	.	.	.	.	64
C=CCCC1CN(Cc2ccc(OC)cc2)S(=O)(=O)c2c(cccc2N(C)S(=O)(=O)c2ccc(C)cc2)O1 (configuration not stated)	.	/	.	/	/	/
C#CCn1c(=NC(=O)c2cccs2)sc2cccc(OC)c21	.	.	.	.	.	66
C#Cc1cccc(Nc2nc(NCCOC)nc3ccsc23)c1	.	/	57	/	/	/
CCN(CCNC(=O)CN(C)S(=O)(=O)c1cccc2nsnc12)c1ccccc1	.	.	.	.	.	.
C[C@H]1CN([C@@H](C)CO)C(=O)CCCn2nncc2CO[C@H]1CN(C)C(=O)Nc1ccnc(N2CCOCC2)c1	.	/	.	/	/	/
Cn1cnnc1SCC(=O)Nc1ccc2nc(SCc3ccccc3Cl)sc2c1	.	.	.	.	.	.
CCC(=O)Nc1ccc(NC(=S)NC(=O)c2oc3ccccc3c2C)cc1	.	.	.	.	.	.
CC(C)N(Cc1nc(-c2ccccc2)no1)C(=O)c1ccc2c(c1)OCO2	/	.	/	.	.	49.7
C[C@H](CO)N1C[C@H](C)[C@@H](CN(C)C(=O)Nc2ccc(N3CCN(C)CC3)cc2)OCc2cn(nn2)CCCC1=O	.	/	.	/	/	/
CCC(C(=O)OCC(=O)Nc1c(C)nn(-c2ccccc2)c1C)c1ccccc1 (configuration not stated)	.	/	.	.	.	.
CN(C)c1ccc(C(C(=O)NCc2ccccc2)N(Cc2cccnc2)C(=O)c2snc(C(N)=O)c2N)cc1 (configuration not stated)	.	.	56	/	/	/
COc1ccc([N+](=O)[O-])cc1C(=O)C(=O)c1ccccc1	.	.	.	.	.	.
COc1ccc(CCNCC(O)c2ccccc2)cc1 (configuration not stated)	.	.	.	.	.	.
Cc1nnc(NC(=O)C2c3ccccc3Oc3ccccc32)s1	.	.	.	.	.	.
O=C(Nc1nc(-c2ccccc2Cl)cs1)c1cccnc1	41	.	.	.	.	.
O=[N+]([O-])c1ccc(N2CCCC2)nc1	.	.	.	.	.	42
COc1ccccc1S(=O)(=O)Cc1ccc(C(=O)N2CCN(c3ccc(C)cc3)C(C)C2)o1 (configuration not stated)	.	.	.	.	.	.
CCN(CC)S(=O)(=O)c1ccc(C(=O)Nc2ccc(Cc3ccncc3)cc2)cc1	.	.	56	82	85	39
CCOC(=O)c1cccc(N2C(N)=NC(N)=NC2(C)C)c1	.	16	.	.	.	.
CCOc1ccc(N(C(C)C(=O)Nc2cccnc2)S(C)(=O)=O)cc1 (configuration not stated)	.	.	.	.	.	.
c1ccc2c(c1)ncn2CCCOc1ccc2c(c1)CCC2	.	.	.	.	.	.
CS(=O)(=O)N(CC(=O)N/N=C/c1cccc2c1OCCO2)c1ccccc1Br	.	.	.	.	.	.

Screening data deposited in PubChem by The Scripps Research Institute Molecular Screening Center.
